Experimental data from different studies.
Protocols differ between the studies behind these lines.
Target: Serine/threonine-protein kinase MARK1 (MARK1, Homo sapiens, UniProt Q9P0L2)

C[C@@H](c1ccc(-n2cnc3c(N)ncnc32)cc1)N1CCc2nn(C)c(Cc3ccccc3)c2C1=O — remaining binding (binding, competition with immobilised ligand; 0.1 µM): 88%
CCS(=O)(=O)c1cc2cc(C[C@](O)(CC(C)(C)c3ccc(F)cc3C(N)=O)C(F)(F)F)[nH]c2cn1 — remaining binding (cell-free assay, competition with immobilised ligand; 1 µM): 100%
FC(F)(F)Oc1cccc(-c2cnc3ccc(-c4ccncc4)nn23)c1 — remaining binding (cell-free assay, competition with immobilised ligand; 5 µM): 79%
CN(c1nccc(-c2cnn3ncccc23)n1)C1CC1 — remaining binding (binding; 1 µM): 83%
Cc1cnc(Nc2ccc(C(=O)N3CCC(N4CCCC4)CC3)cc2)nc1-c1cc2ccccc2s1 — remaining binding (binding, competition with immobilised ligand; 1 µM): 22%
O=C(NCC1CCOCC1)c1n[nH]cc1NC(=O)c1c(F)cccc1F — remaining binding (binding, competition with immobilised ligand; 1 µM): 100%
Cc1cnn2ncc(-c3ccnc(N(C)C)n3)c2c1 — remaining binding (binding; 1 µM): 98%
O=C(c1ccc(Nc2ncc(Cl)c(-c3ccc(Cl)s3)n2)cc1)N1CCC(N2CCCC2)CC1 — remaining binding (binding, competition with immobilised ligand; 1 µM): 24%
COc1cnc(Nc2cccc(S(N)(=O)=O)c2)nc1N1CCN(c2ccccc2)CC1 — remaining binding (binding, competition with immobilised ligand; 1 µM): 100%
COCCOc1nc(-c2ccc(Cl)nc2)nc2c1CN(C(=O)c1ncn3ccccc13)CC2 — remaining binding (cell-free assay, competition with immobilised ligand; 0.1 µM): 100%
O=C(c1ccc(Nc2ncc(Cl)c(-c3cc4ccccc4s3)n2)cc1)N1CCC(N2CCCC2)CC1 — remaining binding (binding, competition with immobilised ligand; 1 µM): 27%
c1cnn2ncc(-c3ccnc(N4CCC45COC5)n3)c2c1 — remaining binding (binding; 1 µM): 91%
CN(C)C(=O)Cn1cc(-c2nc([C@@](C)(c3ccc(-c4cnc(N)nc4)cc3)C3CC3)no2)cn1 — remaining binding (cell-free assay, competition with immobilised ligand; 1 µM): 92%
CN(CCCC(F)(F)F)c1nccc(-c2cnn3ncccc23)n1 — remaining binding (binding; 1 µM): 100%
COc1ccc2cc(OCC3(C(=O)O)CN(C(=O)c4ccc(F)cc4)C3)ccc2c1 — remaining binding (cell-free assay, competition with immobilised ligand; 1 µM): 100%
C=CC(=O)N1CCC(C(=O)NCC(=O)N2CCN(c3nc(-c4cnc(N)nc4C(F)F)nc(N4CCOCC4)n3)CC2)CC1 — remaining binding (binding, competition with immobilised ligand; 1 µM): 100%
C[C@@H]1CCN(c2nccc(-c3cnn4ncccc34)n2)C1 — remaining binding (binding; 1 µM): 100%
O=c1nc(-c2ccccn2)sc2ccccc12 — remaining binding (binding, competition with immobilised ligand; 1 µM): 100%
N[C@H]1CCN(c2nccc(-c3cnn4ncccc34)n2)C1 — remaining binding (binding; 1 µM): 100%
CNCc1ccccc1-c1csc([C@H](C)Nc2nc(C)nc3cc(OC)c(OC)cc23)c1 — remaining binding (cell-free assay, competition with immobilised ligand; 1 µM): 100%
CC1CCCN1c1nccc(-c2cnn3ncccc23)n1 (stereo not shown) — remaining binding (binding; 1 µM): 100%
COc1cnc(Nc2cccc(S(N)(=O)=O)c2)nc1N1CCN(c2ccccc2)C(=O)C1 — remaining binding (binding, competition with immobilised ligand; 1 µM): 95%
